Values after ≈ are worked out from the molar mass of the structure shown.
Legend:
Mycobacterium avium [1] = assay: Antimycobacterial activity against Isoniazid, rifampicin, ofloxacin and ethambutol-resistant Mycobacterium avium 330/88 assessed as complete growth inhibition after 14 days; assay type: functional; conditions: 330/88, 336 h
Outline: (§1)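 M. tuberculosis 331/88 (H37Rv) inoculum diluted 10-3, M. avium 330/88 diluted 10-5. MIC is the lowest concentration giving complete growth inhibition. Isoniazid and p-aminosalicylic acid as references. Quadruplicate, repeated twice.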

Mycobacterium kansasii [2] = assay: Antimycobacterial activity against Mycobacterium kansasii 235/80 assessed as complete growth inhibition after 21 days; assay type: functional; conditions: 235/80, 504 h
Outline: (§2)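 Dilutions of M. kansasii inoculum were 10-4 for strain 235/80 and 10-5 for clinical isolate 6509/96. MIC was the lowest concentration giving complete growth inhibition, run in quadruplicate and repeated twice.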

[3] = tested on: Staphylococcus epidermidis; assay: Antimicrobial activity against Staphylococcus epidermidis H 6966/08 after 48 hrs by microdilution method; assay type: functional; conditions: H 6966/08, 48 h
Outline: (§3)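 Broth microdilution in Mueller-Hinton broth, compounds dissolved in DMSO, final concentrations 500 to 0.49 µM. Benzylpenicillin and bacitracin were run as comparators. MIC was taken as 95% (IC95) or greater growth reduction versus control. Each determination was done twice.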

[4] = Selectivity index, ratio of IC50 for human HepG2 cells to MIC for Trichophyton mentagrophytes 445
Mycobacterium avium [5] = assay: Antimycobacterial activity against Isoniazid, rifampicin, ofloxacin and ethambutol-resistant Mycobacterium avium 330/88 assessed as complete growth inhibition after 21 days; assay type: functional; conditions: 330/88, 504 h; outline: as §1
Mycobacterium kansasii [6] = assay: Antimycobacterial activity against clinical isolate Mycobacterium kansasii 6509/96 assessed as complete growth inhibition after 7 days; assay type: functional; conditions: 6509/96, 168 h; outline: as §2
Staphylococcus aureus [7] = assay: Antimicrobial activity against Staphylococcus aureus CCM 4516/08 after 48 hrs by microdilution method; assay type: functional; conditions: CCM 4516/08, 48 h
Outline: (§4)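 Mueller-Hinton broth microdilution; compounds dissolved in DMSO, final concentrations 500 to 0.49 µM. […] Benzylpenicillin and bacitracin as comparators. Each determination done twice.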

[8] = tested on: Mycobacterium tuberculosis; assay: Antimycobacterial activity against Mycobacterium tuberculosis H37Rv 331/88 assessed as complete growth inhibition after 21 days; assay type: functional; conditions: H37Rv 331/88, 504 h; outline: as §1
[9] = tested on: Mycobacterium tuberculosis; assay: Antimycobacterial activity against Mycobacterium tuberculosis H37Rv 331/88 assessed as complete growth inhibition after 14 days; assay type: functional; conditions: H37Rv 331/88, 336 h; outline: as §1
Mycobacterium kansasii [10] = assay: Antimycobacterial activity against clinical isolate Mycobacterium kansasii 6509/96 assessed as complete growth inhibition after 21 days; assay type: functional; conditions: 6509/96, 504 h; outline: as §2
Staphylococcus aureus [11] = assay: Antimicrobial activity against methicillin-resistant Staphylococcus aureus H 5996/08 after 24 hrs by microdilution method; assay type: functional; conditions: H 5996/08, 24 h; outline: as §4
[12] = Selectivity index, ratio of IC50 for human HepG2 cells to MIC for Mycobacterium tuberculosis H37Rv; assay type: toxicity, cell-based; conditions: read-out: Selectivity Index
Outline: (§5)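 Selectivity index = HepG2 IC50 / MIC. HepG2 cells (passage 3–4) grown in Eagle's MEM with 10% FBS, L-glutamine and non-essential amino acids. Compounds added from DMSO, eight concentrations in triplicate, tetrazolium-reduction colorimetric read-out.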

[13] = Inhibition of Mycobacterium tuberculosis H37Rv isocitrate lyase assessed as glyoxylate phenyl hydrazone formation at 10 uM
[14] = tested on: Trichophyton mentagrophytes; assay: Antimicrobial activity against Trichophyton mentagrophytes 445 after 120 hrs by microdilution method; assay type: functional; conditions: Trichophyton mentagrophytes, 445, 120 h
Outline: (§6)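 Broth microdilution in RPMI 1640 with glutamine, with fluconazole and amphotericin B as references. For filamentous fungi, MIC is expressed as the IC50, i.e. the concentration giving 50% growth reduction versus control. Each determination was done twice.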

[15] = tested on: Staphylococcus epidermidis; assay: Antimicrobial activity against Staphylococcus epidermidis H 6966/08 after 24 hrs by microdilution method; assay type: functional; conditions: H 6966/08, 24 h; outline: as §3
Mycobacterium kansasii [16] = assay: Antimycobacterial activity against clinical isolate Mycobacterium kansasii 6509/96 assessed as complete growth inhibition after 14 days; assay type: functional; conditions: 6509/96, 336 h; outline: as §2
[17] = Selectivity index, ratio of IC50 for human HepG2 cells to MIC for methicillin-resistant Staphylococcus aureus H 5996/08
Outline: as §5, with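 “read-out. IC50 is the concentration reducing viability to 50% of control; 10% DMSO as 0% viability.” for “read-out.”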

[18] = Selectivity index, ratio of IC50 for human HepG2 cells to MIC for atypical mycobacteria
Outline: as §5, with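 “read-out. IC50 is the concentration reducing viability to 50% of control; 10% DMSO as 0% viability.” for “read-out.”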

Staphylococcus aureus [19] = assay: Antimicrobial activity against methicillin-resistant Staphylococcus aureus H 5996/08 after 48 hrs by microdilution method; assay type: functional; conditions: H 5996/08, 48 h; outline: as §4
Staphylococcus aureus [20] = assay: Antimicrobial activity against Staphylococcus aureus CCM 4516/08 after 24 hrs by microdilution method; assay type: functional; conditions: CCM 4516/08, 24 h; outline: as §4
[21] = tested on: Trichophyton mentagrophytes; assay: Antimicrobial activity against Trichophyton mentagrophytes 445 after 72 hrs by microdilution method; assay type: functional; conditions: Trichophyton mentagrophytes, 445, 72 h; outline: as §6
Enterococcus sp. [22] = assay: Antimicrobial activity against Enterococcus sp. J 14365/08 after 24 hrs by microdilution method; assay type: functional; conditions: J 14365/08, 24 h; outline: as §3
HepG2 = assay: Cytotoxicity against human HepG2 cells assessed as reduction in cell viability after 24 hrs by MTS assay; assay type: cell-based; conditions: HepG2, 24 h
Outline: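 HepG2 hepatocellular carcinoma cells (passage 3–4) were grown in Eagle's MEM with 10% FBS, 1% L-glutamine and non-essential amino acids. Compounds were added from DMSO at eight concentrations in triplicate, with 10% DMSO as the 0% viability control. Viability was read by tetrazolium salt reduction (CellTiter 96 AQueous One). IC50 is the concentration reducing viability to 50% of control.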

Enterococcus sp. [23] = assay: Antimicrobial activity against Enterococcus sp. J 14365/08 after 48 hrs by microdilution method; assay type: functional; conditions: J 14365/08, 48 h; outline: as §3
Mycobacterium kansasii [24] = assay: Antimycobacterial activity against Mycobacterium kansasii 235/80 assessed as complete growth inhibition after 7 days; assay type: functional; conditions: 235/80, 168 h; outline: as §2
Mycobacterium kansasii [25] = assay: Antimycobacterial activity against Mycobacterium kansasii 235/80 assessed as complete growth inhibition after 14 days; assay type: functional; conditions: 235/80, 336 h; outline: as §2
in vitro = conditions: human, HepG2 cells

Compound	MIC (Mycobacterium avium [1])	MIC (Mycobacterium kansasii [2])	MIC [3]	Selectivity Index [4]	MIC (Mycobacterium avium [5])	MIC (Mycobacterium kansasii [6])	MIC (Staphylococcus aureus [7])	MIC [8]	MIC [9]	MIC (Mycobacterium kansasii [10])	MIC (Staphylococcus aureus [11])	selectivity ratio [12]	inhibition [13]	MIC [14]	MIC (Mycobacterium kansasii [16])	Selectivity Index [18]	MIC [21]	IC50 (HepG2)	MIC (Mycobacterium kansasii [24])	MIC (Mycobacterium kansasii [25])	further results
CN(C)C(=S)Oc1ccc(Cl)cc1C(=O)Nc1ccc(C(F)(F)F)cc1	16 µM (≈ 6.45 µg/mL)	32 µM (≈ 12.9 µg/mL)	31.2 µM (≈ 12.6 µg/mL)	<1	16 µM (≈ 6.45 µg/mL)	16 µM (≈ 6.45 µg/mL)	7.81 µM (≈ 3.15 µg/mL)	4 µM (≈ 1.61 µg/mL)	4 µM (≈ 1.61 µg/mL)	32 µM (≈ 12.9 µg/mL)	7.81 µM (≈ 3.15 µg/mL)	16.8	12%	500 µM (≈ 201 µg/mL)	32 µM (≈ 12.9 µg/mL)	2.1	500 µM (≈ 201 µg/mL)	67.3 µM	16 µM (≈ 6.45 µg/mL)	32 µM (≈ 12.9 µg/mL)	MIC [15]: 31.2 µM (≈ 12.6 µg/mL); Selectivity Index [17]: 8.6; MIC (Staphylococcus aureus [19]): 7.81 µM (≈ 3.15 µg/mL); MIC (Staphylococcus aureus [20]): 7.81 µM (≈ 3.15 µg/mL); MIC (Enterococcus sp. [22]): > 500 µM; MIC (Enterococcus sp. [23]): > 500 µM
C[C@@H]1[C@H](O)[C@@H](C)/C=C/C=C/C=C/C=C/C=C/C=C/C=C/[C@H](O[C@@H]2O[C@H](C)[C@@H](O)[C@H](N)[C@@H]2O)C[C@@H]2O[C@](O)(C[C@@H](O)C[C@@H](O)[C@H](O)CC[C@@H](O)C[C@@H](O)CC(=O)O[C@H]1C)C[C@H](O)[C@H]2C(=O)O [AMPHOTERICIN B]	–	–	–	1.3	–	–	–	–	–	–	–	–	–	1.95 µM (≈ 1.8 µg/mL)	–	–	1.95 µM (≈ 1.8 µg/mL)	2.5 µM	–	–	–
CN(C)C(=S)Oc1ccc(Cl)cc1C(=O)Nc1ccc(Br)cc1	16 µM (≈ 6.62 µg/mL)	16 µM (≈ 6.62 µg/mL)	0.49 µM (≈ 0.203 µg/mL)	843.9	16 µM (≈ 6.62 µg/mL)	16 µM (≈ 6.62 µg/mL)	0.49 µM (≈ 0.203 µg/mL)	8 µM (≈ 3.31 µg/mL)	8 µM (≈ 3.31 µg/mL)	32 µM (≈ 13.2 µg/mL)	0.49 µM (≈ 0.203 µg/mL)	10.7	11%	1.95 µM (≈ 0.807 µg/mL)	32 µM (≈ 13.2 µg/mL)	2.7	1.95 µM (≈ 0.807 µg/mL)	85.6 µM	16 µM (≈ 6.62 µg/mL)	16 µM (≈ 6.62 µg/mL)	MIC [15]: 0.49 µM (≈ 0.203 µg/mL); Selectivity Index [17]: 174.8; MIC (Staphylococcus aureus [19]): 0.49 µM (≈ 0.203 µg/mL); MIC (Staphylococcus aureus [20]): 0.49 µM (≈ 0.203 µg/mL); MIC (Enterococcus sp. [22]): > 500 µM; MIC (Enterococcus sp. [23]): > 500 µM
CN(C)C(=O)Oc1ccc(Cl)cc1C(=O)Nc1ccc(F)cc1	125 µM (≈ 42.1 µg/mL)	125 µM (≈ 42.1 µg/mL)	> 125 µM	3.6	125 µM (≈ 42.1 µg/mL)	62.5 µM (≈ 21 µg/mL)	> 125 µM	32 µM (≈ 10.8 µg/mL)	32 µM (≈ 10.8 µg/mL)	125 µM (≈ 42.1 µg/mL)	> 125 µM	14	8%	125 µM (≈ 42.1 µg/mL)	125 µM (≈ 42.1 µg/mL)	3.6	125 µM (≈ 42.1 µg/mL)	444 µM	62.5 µM (≈ 21 µg/mL)	125 µM (≈ 42.1 µg/mL)	MIC [15]: > 125 µM; Selectivity Index [17]: <=3.6; MIC (Staphylococcus aureus [19]): > 125 µM; MIC (Staphylococcus aureus [20]): 125 µM (≈ 42.1 µg/mL); MIC (Enterococcus sp. [22]): 125 µM (≈ 42.1 µg/mL); MIC (Enterococcus sp. [23]): > 125 µM
O=C(Nc1ccc(F)cc1)c1cc(Cl)ccc1O	16 µM (≈ 4.25 µg/mL)	16 µM (≈ 4.25 µg/mL)	–	3.3	32 µM (≈ 8.5 µg/mL)	8 µM (≈ 2.13 µg/mL)	–	8 µM (≈ 2.13 µg/mL)	8 µM (≈ 2.13 µg/mL)	16 µM (≈ 4.25 µg/mL)	–	3.3	14%	–	16 µM (≈ 4.25 µg/mL)	0.8	–	26.1 µM	8 µM (≈ 2.13 µg/mL)	16 µM (≈ 4.25 µg/mL)	–
NNC(=O)c1ccncc1 [ISONIAZID]	> 250 µM	> 250 µM	–	–	> 250 µM	2 µM (≈ 0.274 µg/mL)	–	1 µM (≈ 0.137 µg/mL)	0.5 µM (≈ 0.0686 µg/mL)	4 µM (≈ 0.549 µg/mL)	–	> 250	0%	–	4 µM (≈ 0.549 µg/mL)	–	–	> 250 µM	> 250 µM	> 250 µM	selectivity ratio (in vitro): ≥ 31.3
